Results: ChEMBL document CHEMBL3526133, “Identifying a selective substrate and inhibitor pair for the evaluation of CYP2J2 activity” (Drug Metab Dispos, 2012)
pIC50: −log10 of the molar value. Structures can show the parent of a compound that is named as a salt.

Assays:
[1] = biological target: T1, CYP2J2 (Homo sapiens, UniProt P51589); experiment: in vitro
T1 sequence (P51589 whole entry): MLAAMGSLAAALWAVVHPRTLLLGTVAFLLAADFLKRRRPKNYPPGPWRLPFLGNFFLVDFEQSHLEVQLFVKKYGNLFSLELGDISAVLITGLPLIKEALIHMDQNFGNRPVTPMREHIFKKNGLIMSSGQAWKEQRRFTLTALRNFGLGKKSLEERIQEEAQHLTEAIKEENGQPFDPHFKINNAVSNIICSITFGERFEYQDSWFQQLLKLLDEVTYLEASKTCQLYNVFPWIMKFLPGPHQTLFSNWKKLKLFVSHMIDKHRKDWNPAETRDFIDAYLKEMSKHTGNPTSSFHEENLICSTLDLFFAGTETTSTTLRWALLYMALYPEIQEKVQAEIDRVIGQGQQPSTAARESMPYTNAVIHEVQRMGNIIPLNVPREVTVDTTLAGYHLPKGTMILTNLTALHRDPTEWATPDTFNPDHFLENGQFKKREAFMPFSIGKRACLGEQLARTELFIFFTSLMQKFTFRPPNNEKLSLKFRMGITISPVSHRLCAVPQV

[2] = biological target: T1, CYP2J2; experiment: in vitro; remark: listed apart in the source
[3] = Retention time in potassium phosphate buffer treated with amiodarone hydrochloride at 30 uM by HPLC analysis; assay type: physicochemical
[4] = biological target: T2, Cytochrome P450 2J2 (Homo sapiens, UniProt P51589); experiment: Drug metabolism in human liver microsomes assessed as CYP2J2-mediated compound formation treated with amiodarone at 1 uM after 5 to 45 mins by LC-MS/MS analysis; assay type: ADME
T2 sequence (P51589 whole entry): T1 sequence (P51589 whole entry)

[5] = biological target: T2, Cytochrome P450 2J2; experiment: Drug metabolism assessed as recombinant CYP2J2 (unknown origin)-mediated compound formation treated with amiodarone at 1 uM after 5 to 45 mins by LC-MS/MS analysis; assay type: ADME; conditions: recombinant enzyme
Method in brief: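 Preincubated, then started with NADPH-regenerating system (1 mM NADPH final). Aliquots taken at 0, 5, 10, 20, 30, 45 min and quenched in acetonitrile with internal standard. No-NADPH controls included. Products measured by LC-MS/MS.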

[6] = biological target: T3, Cytochrome P450 1A2 (Homo sapiens, UniProt P05177)
T3 sequence (P05177 whole entry): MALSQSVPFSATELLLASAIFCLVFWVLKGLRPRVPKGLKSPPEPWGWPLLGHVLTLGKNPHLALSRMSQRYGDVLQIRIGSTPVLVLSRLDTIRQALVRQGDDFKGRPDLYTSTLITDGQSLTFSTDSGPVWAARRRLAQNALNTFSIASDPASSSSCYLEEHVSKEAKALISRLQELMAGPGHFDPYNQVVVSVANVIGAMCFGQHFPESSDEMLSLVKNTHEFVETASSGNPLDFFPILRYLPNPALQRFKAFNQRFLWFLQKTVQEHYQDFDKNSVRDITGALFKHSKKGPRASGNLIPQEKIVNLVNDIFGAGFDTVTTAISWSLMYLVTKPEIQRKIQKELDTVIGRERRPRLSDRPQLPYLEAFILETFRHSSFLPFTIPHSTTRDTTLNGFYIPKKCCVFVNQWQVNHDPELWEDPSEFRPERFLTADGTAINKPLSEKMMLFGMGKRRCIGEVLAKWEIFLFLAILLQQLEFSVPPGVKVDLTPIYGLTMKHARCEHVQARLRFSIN

[7] = biological target: T4, Cytochrome P450 2C8 (Homo sapiens, UniProt P10632)
T4 sequence (P10632 whole entry): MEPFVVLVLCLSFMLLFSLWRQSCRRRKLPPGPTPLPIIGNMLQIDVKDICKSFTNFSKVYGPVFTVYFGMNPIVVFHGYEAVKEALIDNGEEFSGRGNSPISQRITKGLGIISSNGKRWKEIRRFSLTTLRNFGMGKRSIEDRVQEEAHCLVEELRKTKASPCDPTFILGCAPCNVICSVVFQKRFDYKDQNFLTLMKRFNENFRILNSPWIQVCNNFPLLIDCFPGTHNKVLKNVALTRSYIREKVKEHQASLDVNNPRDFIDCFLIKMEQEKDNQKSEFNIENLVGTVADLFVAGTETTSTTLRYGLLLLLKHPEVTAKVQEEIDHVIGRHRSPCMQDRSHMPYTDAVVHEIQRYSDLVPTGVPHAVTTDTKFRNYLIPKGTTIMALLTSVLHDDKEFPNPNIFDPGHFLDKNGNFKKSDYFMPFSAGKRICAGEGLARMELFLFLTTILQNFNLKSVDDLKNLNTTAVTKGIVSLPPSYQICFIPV

[8] = biological target: Cytochrome P450 2C9 (Homo sapiens, UniProt P11712)
[9] = biological target: Cytochrome P450 2D6 (Homo sapiens, UniProt P10635)
[10] = biological target: Cytochrome P450 2C19 (Homo sapiens, UniProt P33261)
[11] = recombinant CYP2J2, probe astemizole (O-demethylation)
[12] = recombinant CYP2J2, probe terfenadine (hydroxylation)

Cytochrome P450 2C19, sequence (P33261 whole entry): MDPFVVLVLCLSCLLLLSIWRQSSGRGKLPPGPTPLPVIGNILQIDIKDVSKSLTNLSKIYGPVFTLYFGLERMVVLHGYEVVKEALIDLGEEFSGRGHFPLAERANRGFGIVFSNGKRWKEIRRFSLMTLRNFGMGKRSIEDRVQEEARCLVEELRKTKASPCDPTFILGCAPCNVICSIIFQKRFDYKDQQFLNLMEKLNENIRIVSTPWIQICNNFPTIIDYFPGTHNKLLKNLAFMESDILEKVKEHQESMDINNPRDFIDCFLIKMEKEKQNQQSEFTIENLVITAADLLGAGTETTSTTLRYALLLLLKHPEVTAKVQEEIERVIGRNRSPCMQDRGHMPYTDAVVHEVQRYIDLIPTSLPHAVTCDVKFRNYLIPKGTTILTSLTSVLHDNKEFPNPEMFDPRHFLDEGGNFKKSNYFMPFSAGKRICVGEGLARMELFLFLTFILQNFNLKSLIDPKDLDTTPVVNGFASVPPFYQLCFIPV
Cytochrome P450 2C9, sequence (P11712 whole entry): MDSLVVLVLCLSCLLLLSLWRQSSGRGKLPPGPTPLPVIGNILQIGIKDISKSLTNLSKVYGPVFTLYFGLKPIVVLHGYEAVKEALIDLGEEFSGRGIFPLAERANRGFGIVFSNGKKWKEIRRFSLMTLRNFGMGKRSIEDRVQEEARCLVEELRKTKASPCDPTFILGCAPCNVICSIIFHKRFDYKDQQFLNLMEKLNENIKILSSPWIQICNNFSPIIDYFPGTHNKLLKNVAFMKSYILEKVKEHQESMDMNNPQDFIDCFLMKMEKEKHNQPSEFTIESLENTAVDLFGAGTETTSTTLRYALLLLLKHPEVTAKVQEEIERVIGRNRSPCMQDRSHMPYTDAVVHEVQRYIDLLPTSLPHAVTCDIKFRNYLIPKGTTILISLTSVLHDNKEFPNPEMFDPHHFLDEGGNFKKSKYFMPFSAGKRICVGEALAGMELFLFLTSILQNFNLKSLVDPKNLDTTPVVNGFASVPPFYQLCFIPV
Cytochrome P450 2D6, sequence (P10635 whole entry): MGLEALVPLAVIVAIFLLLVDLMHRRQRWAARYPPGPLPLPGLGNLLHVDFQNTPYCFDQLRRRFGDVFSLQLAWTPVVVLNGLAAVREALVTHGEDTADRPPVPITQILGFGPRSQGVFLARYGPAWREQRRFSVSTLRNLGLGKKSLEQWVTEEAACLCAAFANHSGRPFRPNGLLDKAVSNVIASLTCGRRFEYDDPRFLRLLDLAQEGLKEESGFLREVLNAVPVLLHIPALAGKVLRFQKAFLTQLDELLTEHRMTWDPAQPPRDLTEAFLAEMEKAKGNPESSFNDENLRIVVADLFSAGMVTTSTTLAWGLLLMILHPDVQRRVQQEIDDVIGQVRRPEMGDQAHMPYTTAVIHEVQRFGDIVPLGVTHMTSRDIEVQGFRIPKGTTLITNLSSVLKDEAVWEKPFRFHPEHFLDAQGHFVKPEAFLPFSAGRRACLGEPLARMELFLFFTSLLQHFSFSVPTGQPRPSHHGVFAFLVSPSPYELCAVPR

SMILES	activity at 5 min, 30 µM [1, 11] [%]	activity at 5 min, 30 µM [2, 12] [%]	pIC50 [7]	also measured
CCOC(=O)[C@H](CCc1ccccc1)N[C@@H](C)C(=O)N1Cc2ccccc2C[C@H]1C(=O)O	64.1	51.4		
CCN(CC)CCOc1c(I)cc(C(=O)c2c(CCCCO)oc3ccccc23)cc1I				Retention_time [3]: 12.7 min; Drug metabolism [4]: metabolite_detected; Drug metabolism [5]: metabolite_detected
COc1ccc(CCN(C)CCCC(C#N)(c2ccc(OC)c(OC)c2)C(C)C)cc1OC (stereo not drawn)	69.1	1.3		pIC50 [6]: < 4.52
O[C@@H](c1cc(C(F)(F)F)nc2c(C(F)(F)F)cccc12)[C@H]1CCCCN1 (relative stereo) [(S,R)-MEFLOQUINE]	44.6	22.4	< 4.52	
CCCSc1ccc2nc(NC(=O)OC)[nH]c2c1 [ALBENDAZOLE]			< 4.52	pIC50 [8]: < 4.52; pIC50 [9]: < 4.52; pIC50 [6]: < 4.52; pIC50 [10]: < 4.52
CCN(CC)Cc1cc(Nc2ccnc3cc(Cl)ccc23)ccc1O [AMODIAQUINE]	7.7	22.5		
CC(C)COCC(CN(Cc1ccccc1)c1ccccc1)N1CCCC1 (stereo not drawn) [BEPRIDIL]			< 4.52	pIC50 [9]: < 4.52; pIC50 [6]: < 4.52
CCCC1O[C@@H]2C[C@H]3[C@@H]4CCC5=CC(=O)C=C[C@]5(C)[C@H]4[C@@H](O)C[C@]3(C)[C@]2(C(=O)CO)O1 (stereo partly drawn) [BUDESONIDE]		50.8		
CCN(CC)CCOc1ccc(C(=C(Cl)c2ccccc2)c2ccccc2)cc1 [CLOMIPHENE]	109	44.2		
Clc1ccccc1C(c1ccccc1)(c1ccccc1)n1ccnc1 [CLOTRIMAZOLE]	5.6	14.1		pIC50 [8]: 6.87; pIC50 [9]: 6.05; pIC50 [10]: 5.13
CN(C)CCC=C1c2ccccc2C=Cc2ccccc21 [CYCLOBENZAPRINE]				activity at 5 min, 30 µM ([1]; recombinant enzyme): 65.9%; activity at 5 min, 30 µM ([2]; recombinant enzyme): 48.9%
C#C[C@]1(O)CC[C@H]2[C@@H]3CCC4=Cc5oncc5C[C@]4(C)[C@H]3CC[C@@]21C [DANAZOL]	8	1.6	5.71	pIC50 [6]: < 4.52
O=c1[nH]c2ccccc2n1CCCN1CCC(n2c(=O)[nH]c3cc(Cl)ccc32)CC1 [DOMPERIDONE]	50.5	43.5		
CNCCC(Oc1ccc(C(F)(F)F)cc1)c1ccccc1 (stereo not drawn) [FLUOXETINE]				activity at 5 min, 30 µM ([1]; recombinant enzyme): 87%; activity at 5 min, 30 µM ([2]; recombinant enzyme): 44.3%
COCCCC/C(=N\OCCN)c1ccc(C(F)(F)F)cc1 [FLUVOXAMINE]	54.4	48.7		
O=C(CCCN1CCC(O)(c2ccc(Cl)cc2)CC1)c1ccc(F)cc1 [HALOPERIDOL]	14.7	15.6		

SMILES	activity at 5 min, 30 µM [1, 11] [%]	activity at 5 min, 30 µM [2, 12] [%]	pIC50 [7]	also measured
COC(=O)C1=C(C)NC(C)=C(C(=O)OC(C)C)C1c1cccc2nonc12 (stereo not drawn) [ISRADIPINE]	13.6	23.7		pIC50 [6]: 4.55
CC(=O)N1CCN(c2ccc(OCC3COC(Cn4ccnc4)(c4ccc(Cl)cc4Cl)O3)cc2)CC1 (stereo not drawn) [KETOCONAZOLE]	5.4	5.8		
Cc1c(OCC(F)(F)F)ccnc1C[S+]([O-])c1nc2ccccc2[nH]1 (stereo not drawn) [LANSOPRAZOLE]	71.1	0.7	5.24	pIC50 [8]: 4.72; pIC50 [9]: 5.54; pIC50 [6]: 5.19; pIC50 [10]: 4.87
CCOC(=O)N1CCC(=C2c3ccc(Cl)cc3CCc3cccnc32)CC1 [LORATADINE]			5.53	activity at 5 min, 30 µM ([1]; recombinant enzyme): 4%; activity at 5 min, 30 µM ([2]; recombinant enzyme): 11.4%
CC[C@H](C)C(=O)O[C@H]1C[C@@H](C)C=C2C=C[C@H](C)[C@H](CC[C@@H]3C[C@@H](O)CC(=O)O3)[C@H]21 [LOVASTATIN]	13.6	37.7		
CCC(=O)C(CC(C)N(C)C)(c1ccccc1)c1ccccc1 (stereo not drawn) [METHADONE]	123	43		
Clc1ccc(COC(Cn2ccnc2)c2ccc(Cl)cc2Cl)c(Cl)c1 (stereo not drawn) [MICONAZOLE]	10.1	3.4		
COC(=O)C1=C(C)NC(C)=C(C(=O)OCCN(C)Cc2ccccc2)C1c1cccc([N+](=O)[O-])c1 (stereo not drawn) [NICARDIPINE]				activity at 5 min, 30 µM ([1]; recombinant enzyme): 5.8%; activity at 5 min, 30 µM ([2]; recombinant enzyme): 8.9%
CNCCC=C1c2ccccc2CCc2ccccc21 [NORTRIPTYLINE]				activity at 5 min, 30 µM ([1]; recombinant enzyme): 70.1%; activity at 5 min, 30 µM ([2]; recombinant enzyme): 45.3%
COc1ccc2[nH]c([S+]([O-])Cc3ncc(C)c(OC)c3C)nc2c1 (stereo not drawn) [OMEPRAZOLE]	70.5	46.1		
Cc1ccccc1C(OCCN(C)C)c1ccccc1 (stereo not drawn) [ORPHENADRINE]	102	1.2	< 4.52	pIC50 [8]: < 4.52; pIC50 [6]: < 4.52; pIC50 [10]: 4.62
Fc1ccc([C@@H]2CCNC[C@H]2COc2ccc3c(c2)OCO3)cc1 [PAROXETINE HYDROCHLORIDE]	39	31.6	< 4.52	pIC50 [8]: < 4.52; pIC50 [6]: 5.27
O=c1[nH]c2ccccc2n1C1CCN(CCCC(c2ccc(F)cc2)c2ccc(F)cc2)CC1 [PIMOZIDE]	6.6	27.3	< 4.52	pIC50 [6]: < 4.52
O=c1c(O)c(-c2ccc(O)c(O)c2)oc2cc(O)cc(O)c12 [QUERCETIN]	44.7	29.8		pIC50 [9]: 4.73
CC/C(=C(\c1ccccc1)c1ccc(OCCN(C)C)cc1)c1ccccc1 [TAMOXIFEN]	9.1	11.5	4.84	
CSc1ccc2c(c1)N(CCC1CCCCN1C)c1ccccc1S2 (stereo not drawn) [THIORIDAZINE]	12.9	51.7		
